Assay results taken from ChEMBL document CHEMBL4270638, “Sulfonyl-containing phenyl-pyrrolyl pentane analogues: Novel non-secosteroidal vitamin D receptor modulators with favorable physicochemical properties, pharmacokinetic properties and anti-tumor activity” (Eur J Med Chem, 2018).
Values after ≈ are worked out from the molar mass of the structure shown. Active and inactive are the calls of the source. No cut-off for these calls is given here.

What was measured:
BXPC-3 = assay: Antiproliferative activity against human BxPC3 cells after 24 hrs by MTT assay; format: functional, cell-based; conditions: BXPC-3, 24 h
MCF7 [1] = assay: Antiproliferative activity against human MCF7 cells after 24 hrs by MTT assay; format: functional, cell-based; conditions: MCF7, 24 h
PC-3 = assay: Antiproliferative activity against human PC3 cells after 24 hrs by MTT assay; format: functional, cell-based; conditions: PC-3, 24 h
Vitamin D3 receptor = molecular target: T1, Vitamin D3 receptor (Homo sapiens, UniProt P11473); assay: Displacement of fluormone VDR red from human full-length VDR after 4 hrs by fluorescence polarization assay
T1 sequence (P11473 whole entry): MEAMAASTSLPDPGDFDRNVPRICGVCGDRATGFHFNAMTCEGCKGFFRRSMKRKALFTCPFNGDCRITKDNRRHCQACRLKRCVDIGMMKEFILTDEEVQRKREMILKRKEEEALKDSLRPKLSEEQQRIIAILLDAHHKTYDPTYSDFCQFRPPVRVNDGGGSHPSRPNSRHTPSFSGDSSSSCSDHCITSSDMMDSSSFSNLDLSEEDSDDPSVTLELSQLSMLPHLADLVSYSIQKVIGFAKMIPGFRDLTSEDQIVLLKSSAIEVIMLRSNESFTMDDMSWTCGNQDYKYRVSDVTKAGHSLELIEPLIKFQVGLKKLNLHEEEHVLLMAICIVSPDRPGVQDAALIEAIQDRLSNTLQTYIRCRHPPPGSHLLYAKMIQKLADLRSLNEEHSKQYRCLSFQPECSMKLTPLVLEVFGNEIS

[2] = molecular target: T2, Retinoic acid receptor RXR-alpha/Vitamin D3 receptor (Homo sapiens, UniProt P11473+P19793); assay: Transactivation of recombinant human VDR/RXRalpha expressed in HEK293 cells after 24 hrs by Dual-luciferase reporter gene assay; format: cell-based
T2 sequence (P11473 whole entry): T1 sequence (P11473 whole entry)
T2 sequence (P19793 whole entry): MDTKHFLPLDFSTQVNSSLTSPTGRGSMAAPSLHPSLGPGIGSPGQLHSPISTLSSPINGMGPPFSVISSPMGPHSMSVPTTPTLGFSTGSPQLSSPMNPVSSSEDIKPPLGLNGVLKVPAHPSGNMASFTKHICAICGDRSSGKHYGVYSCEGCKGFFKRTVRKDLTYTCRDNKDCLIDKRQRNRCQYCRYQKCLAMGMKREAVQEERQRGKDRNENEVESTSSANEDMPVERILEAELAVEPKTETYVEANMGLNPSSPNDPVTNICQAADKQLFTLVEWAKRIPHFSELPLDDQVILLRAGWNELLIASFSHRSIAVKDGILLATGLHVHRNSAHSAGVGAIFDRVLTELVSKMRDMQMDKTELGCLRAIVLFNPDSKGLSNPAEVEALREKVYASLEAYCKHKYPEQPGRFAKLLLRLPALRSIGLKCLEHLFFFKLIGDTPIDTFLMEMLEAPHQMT

MCF7 [3] = assay: Cell cycle arrest in human MCF7 cells expressing scrambled siRNA assessed as accumulation at G0/G1 phase at 1 uM after 24 hrs by propidium iodide staining based flow cytometry (reference value: 49.28%); format: functional
MCF7 [4] = assay: Antiproliferative activity against human MCF7 cells expressing VDR siRNA assessed as reduction in BrdU incorporation after 16 hrs by ELISA; format: functional, cell-based; conditions: MCF7, 16 h
MCF7 [5] = assay: Cell cycle arrest in human MCF7 cells expressing scrambled siRNA assessed as accumulation at G2/M phase at 1 uM after 24 hrs by propidium iodide staining based flow cytometry (reference value: 19.6%); format: functional
MCF7 [6] = assay: Cell cycle arrest in human MCF7 cells expressing scrambled siRNA assessed as accumulation at S phase at 1 uM after 24 hrs by propidium iodide staining based flow cytometry (reference value: 29.79%); format: functional
MCF7 [7] = assay: Cell cycle arrest in human MCF7 cells expressing VDR siRNA assessed as accumulation at G0/G1 phase at 1 uM after 24 hrs by propidium iodide staining based flow cytometry (reference value: 49.17%); format: functional
MCF7 [8] = assay: Cell cycle arrest in human MCF7 cells expressing VDR siRNA assessed as accumulation at G2/M phase at 1 uM after 24 hrs by propidium iodide staining based flow cytometry (reference value: 17.57%); format: functional
MCF7 [9] = assay: Cell cycle arrest in human MCF7 cells expressing VDR siRNA assessed as accumulation at S phase at 1 uM after 24 hrs by propidium iodide staining based flow cytometry (reference value: 32%); format: functional
MCF7 [10] = assay: Induction of apoptosis in human MCF7 cells expressing scrambled siRNA assessed as live cells at 1 uM after 24 hrs by Annexin-V-FITC/propidium iodide staining based flow cytometry (reference value: 97.93%); format: functional
MCF7 [11] = assay: Induction of apoptosis in human MCF7 cells expressing scrambled siRNA assessed as early apoptotic cells at 1 uM after 24 hrs by Annexin-V-FITC/propidium iodide staining based flow cytometry (reference value: 0.93%); format: functional
MCF7 [12] = assay: Induction of apoptosis in human MCF7 cells expressing scrambled siRNA assessed as late apoptotic cells at 1 uM after 24 hrs by Annexin-V-FITC/propidium iodide staining based flow cytometry (reference value: 0.98%); format: functional
MCF7 [13] = assay: Induction of apoptosis in human MCF7 cells expressing scrambled siRNA assessed as necrotic cells at 1 uM after 24 hrs by Annexin-V-FITC/propidium iodide staining based flow cytometry (reference value: 0.16%); format: functional
MCF7 [14] = assay: Induction of apoptosis in human MCF7 cells expressing VDR siRNA assessed as live cells at 1 uM after 24 hrs by Annexin-V-FITC/propidium iodide staining based flow cytometry (reference value: 98.35%); format: functional
MCF7 [15] = assay: Induction of apoptosis in human MCF7 cells expressing VDR siRNA assessed as early apoptotic cells at 1 uM after 24 hrs by Annexin-V-FITC/propidium iodide staining based flow cytometry (reference value: 0.49%); format: functional
MCF7 [16] = assay: Induction of apoptosis in human MCF7 cells expressing VDR siRNA assessed as late apoptotic cells at 1 uM after 24 hrs by Annexin-V-FITC/propidium iodide staining based flow cytometry (reference value: 1.01%); format: functional
MCF7 [17] = assay: Induction of apoptosis in human MCF7 cells expressing VDR siRNA assessed as necrotic cells at 1 uM after 24 hrs by Annexin-V-FITC/propidium iodide staining based flow cytometry (reference value: 0.15%); format: functional
[18] = Solubility of the compound in water at pH 7.4 by HPLC method; format: physicochemical
Method in brief: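 Aqueous solubility measured at pH 7.4, with samples quantified by HPLC.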

[19] = Half life in rat liver microsomes in presence of NADPH by HPLC method; format: ADME, microsome
Method in brief: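 Compounds incubated with rat liver microsomes plus NADPH. Remaining compound quantified by HPLC at 0, 5, 10, 20, 30, 45, 60 and 90 min, and half-life calculated.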

[20] = AUC in Sprague-Dawley rat at 5 mg/kg, iv by HPLC method; format: ADME, organism-based; conditions: in vivo
Method in brief: (§1)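 Male Sprague-Dawley rats, 180–220 g, n = 3 per group. Dosed iv at 5 mg/kg or ip at 20 mg/kg in ethanol/EL/saline (1:1:18). Plasma sampled at 0, 0.083, 0.167, 0.25, 0.5, 1, 2, 4, 8, 12 and 24 h and centrifuged 12000 rpm for 10 min. Plasma drug measured by HPLC; parameters by PK modelling; mean ± SD.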

[21] = Half life in Sprague-Dawley rat at 5 mg/kg, iv by HPLC method; format: ADME, organism-based; conditions: in vivo; method in brief: as §1
[22] = Mean residence time in Sprague-Dawley rat at 5 mg/kg, iv by HPLC method; format: ADME, organism-based; conditions: in vivo; method in brief: as §1
[23] = Clearance in Sprague-Dawley rat at 5 mg/kg, iv by HPLC method; format: ADME, organism-based; conditions: in vivo; method in brief: as §1
[24] = AUC in Sprague-Dawley rat at 20 mg/kg, ip by HPLC method; format: ADME, organism-based; conditions: in vivo; method in brief: as §1
[25] = Half life in Sprague-Dawley rat at 20 mg/kg, ip by HPLC method; format: ADME, organism-based; conditions: in vivo; method in brief: as §1
[26] = Mean residence time in Sprague-Dawley rat at 20 mg/kg, ip by HPLC method; format: ADME, organism-based; conditions: in vivo; method in brief: as §1
[27] = Clearance in Sprague-Dawley rat at 20 mg/kg, ip by HPLC method; format: ADME, organism-based; conditions: in vivo; method in brief: as §1
[28] = Bioavailability in Sprague-Dawley rat at 20 mg/kg, ip by HPLC method; format: ADME, organism-based; conditions: in vivo; method in brief: as §1
MCF7 [29] = assay: Antitumor activity against human MCF7 cells xenografted in Balb/c nude mouse assessed as reduction in tumor growth at 10 mg/kg, ip administered three times a week for three weeks starting from day 7 after tumor cell inoculation; format: functional, organism-based
Method in brief: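 […] BALB/c-nu mice, 10 weeks old. 1×10^7 MCF-7 cells injected into the left fourth mammary fat pad; dosing began at about 50 mm3 tumour volume (day 7), n = 5 per group. Dosed ip at 10 mg/kg in ethanol/EL/saline 1:1:18, three times weekly for three weeks. Tumour volume by calipers = length × width² × 0.5; tumour weight and body weight recorded.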

MCF7 [30] = assay: Antitumor activity against human MCF7 cells xenografted in Balb/c nude mouse assessed as increase in p21 expression at […], ip administered three times a week for three weeks starting from day 7 after tumor cell inoculation by immunohistochemical analysis; format: functional, organism-based
Method in brief: (§2)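 Orthotopic MCF-7 fat-pad xenografts in nude mice, as above. Dosing ip three times weekly for three weeks. Tumours fixed 24 h in 4% neutral buffered paraformaldehyde, paraffin-embedded and cut at 5 µm. Sections dewaxed with antigen retrieval, peroxidase quenched with 3% H2O2 for 10 min, then immunostained for p21, p27 and Bax.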

MCF7 [31] = assay: Antitumor activity against human MCF7 cells xenografted in Balb/c nude mouse assessed as increase in p27 expression at […], ip administered three times a week for three weeks starting from day 7 after tumor cell inoculation by immunohistochemical analysis; format: functional, organism-based; method in brief: as §2
MCF7 [32] = assay: Antitumor activity against human MCF7 cells xenografted in Balb/c nude mouse assessed as increase in Bax expression at […], ip administered three times a week for three weeks starting from day 7 after tumor cell inoculation by immunohistochemical analysis; format: functional, organism-based; method in brief: as §2
Mus musculus [33] = assay: Hypercalcemic effect in Balb/c nude mouse xenografted with human MCF7 cells assessed as effect on serum calcium level at 0.5 ug/kg, ip administered three times a week for three weeks starting from day 7 after tumor cell inoculation measured on day 27 (reference value: 0.6 umol/ml); conditions: in vivo
Mus musculus [34] = assay: Hypercalcemic effect in Balb/c nude mouse xenografted with human MCF7 cells assessed as effect on serum calcium level at 0.5 ug/kg, ip administered three times a week for three weeks starting from day 7 after tumor cell inoculation measured on day 17 during compound dosing (reference value: 0.6 umol/ml); conditions: in vivo

Row | SMILES | Activity (MCF7 [3]) [%] | Activity (MCF7 [5]) [%] | Activity (MCF7 [6]) [%] | Activity (MCF7 [7]) [%] | Activity (MCF7 [8]) [%] | Activity (MCF7 [9]) [%] | Activity (MCF7 [10]) [%] | Activity (MCF7 [11]) [%] | Activity (MCF7 [12]) [%] | Activity (MCF7 [13]) [%] | Activity (MCF7 [14]) [%] | Activity (MCF7 [15]) [%] | Activity (MCF7 [16]) [%] | Activity (MCF7 [17]) [%] | other results
1 | CCn1c(C(=O)N[C@@H](C)CO)ccc1C(CC)(CC)c1ccc(OCC(O)C(C)(C)C)c(C)c1 (stereo partly specified) | 55.43 | 11.69 | 31.41 | 51.05 | 18.59 | 29.44 | 95.55 | 1.31 | 2.88 | 0.26 | 96.87 | 0.99 | 1.79 | 0.35 | IC50 (BXPC-3): 15.8 µM; IC50 (MCF7 [1]): 18.2 µM; IC50 (PC-3): 8.5 µM; IC50 (Vitamin D3 receptor): 0.115 µM; EC50 [2]: 0.00681 µM; IC50 (MCF7 [4]): > 50 µM; solubility [18]: 1.7 µg/mL (≈ 3.6 µM); half-life [19]: 0.429 h; AUC [20]: 4650 ng·h/mL; half-life [21]: 2.89 h; MRT [22]: 5.54 h; clearance [23]: 18 mL/min; AUC [24]: 6040 ng·h/mL; half-life [25]: 3.47 h; MRT [26]: 5.5 h; CL/F [27]: 55.2 mL/min; bioavailability [28]: 32.5%; Activity (MCF7 [29]): Active
2 | C=C1/C(=C\C=C2/CCC[C@]3(C)[C@@H]([C@H](C)CCCC(C)(C)O)CC[C@@H]23)C[C@@H](O)C[C@@H]1O [CALCITRIOL] | 55.16 | 13.4 | 30.32 | 51.38 | 17.15 | 30.33 | 95 | 1.29 | 3.38 | 0.33 | 97.25 | 0.84 | 1.49 | 0.42 | Activity (MCF7 [30]): Active; Activity (MCF7 [31]): Active; Activity (MCF7 [32]): Active; Activity (Mus musculus [33]): 0.61 µmol/mL; Activity (Mus musculus [34]): 0.6 µmol/mL
